From ChEMBL document CHEMBL1124265, “Effects of D-amino acid substitution on antagonist activities of angiotensin II analogues” (J Med Chem, 1988) come the findings set out here.

The target in assay [1] is Angiotensin II receptor (Homo sapiens) (UniProt P30556+P50052). Nature of the assay: In vitro angiotensin II-like activity, expressed as percent relative to angiotensin II, measured in the rabbit aorta strip assay. Type of assay: functional, tissue-based. Particulars: Oryctolagus cuniculus.
In assay [2] the test system is Rattus norvegicus. Nature of the assay: In vivo AII-like activity, expressed as percent activity relative to AII (angiotensin II), measured in rat blood pressure assay. Type of assay: functional. The method in brief: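 Rat blood pressure assay in vivo. Residual agonist activity is expressed as percent activity relative to AII.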

The structures appear in SMILES notation. Residues, ends and D or L forms follow the SMILES beside them.

Turning to `CC[C@H](C)[C@H](NC(=O)[C@@H]1CCCN1C(=O)[C@H](Cc1c[nH]cn1)NC(=O)[C@@H](NC(=O)[C@@H](Cc1ccc(O)cc1)NC(=O)[C@@H](NC(=O)[C@H](CCCN=C(N)N)NC(=O)CNC)C(C)C)[C@@H](C)CC)C(=O)O`, the Biological activity in assay [1] is -0%.
In assay [2], `CC[C@H](C)[C@H](NC(=O)[C@H](Cc1ccc(O)cc1)NC(=O)[C@@H](NC(=O)[C@H](CCCN=C(N)N)NC(=O)[C@@H](N)CC(=O)O)C(C)C)C(=O)N[C@@H](Cc1c[nH]cn1)C(=O)N1CCC[C@H]1C(=O)N[C@@](C)(Cc1ccccc1)C(=O)O` came in with a Biological activity of 80%.
In the case of `CC[C@H](C)[C@H](NC(=O)[C@H](Cc1ccc(O)cc1)NC(=O)[C@@H](NC(=O)[C@H](CCCNC(=N)N)NC(=O)[C@@H](N)CC(=O)O)C(C)C)C(=O)N[C@@H](Cc1c[nH]cn1)C(=O)N1CCC[C@H]1C(=O)N[C@@H](C(=O)O)[C@@H](C)CC`, the Biological activity in assay [2] is reported as 0.72%.
`CC[C@H](C)[C@H](NC(=O)[C@H](Cc1ccc(O)cc1)NC(=O)[C@@H](NC(=O)[C@@H](CCCNC(=N)N)NC(=O)CNC)C(C)C)C(=O)NC(Cc1c[nH]cn1)C(=O)N1CCC[C@@H]1C(=O)N[C@@H](C(=O)O)C(C)C` (stereo in doubt): the Biological activity in assay [1] was -0%.
In assay [2], `COC(=O)[C@H](Cc1ccccc1)NC(=O)[C@@H]1CCCN1C(=O)[C@H](Cc1c[nH]cn1)NC(=O)[C@@H](NC(=O)[C@H](Cc1ccc(O)cc1)NC(=O)[C@@H](NC(=O)[C@H](CCCN=C(N)N)NC(=O)[C@@H](N)CC(N)=O)C(C)C)C(C)C` (H-NRVYVHPF-OMe) displayed a Biological activity of 10%.
Take `CC[C@H](C)[C@H](NC(=O)[C@H](Cc1ccc(O)cc1)NC(=O)[C@@H](NC(=O)[C@H](CCCN=C(N)N)NC(=O)[C@@H](N)CC(=O)O)C(C)C)C(=O)N[C@@H](Cc1c[nH]cn1)C(=O)N1CCC[C@H]1C(=O)N[C@H](C(=O)O)C(C)C` (H-DRVYIHPV-OH): the Biological activity in assay [2] is listed as 0.5%.
In assay [1], `CC[C@H](C)[C@H](NC(=O)[C@H](Cc1ccc(O)cc1)NC(=O)[C@@H](NC(=O)[C@@H](CCCNC(=N)N)NC(=O)CNC)C(C)C)C(=O)N[C@@H](Cc1c[nH]cn1)C(=O)N1CCC[C@@H]1C(=O)N[C@](C)(Cc1ccccc1)C(=O)O` had a Biological activity of -0%.
In assay [2], `CC(C)[C@H](NC(=O)[C@H](CCCN=C(N)N)NC(=O)[C@@H](N)CC(N)=O)C(=O)N[C@H](Cc1ccc(O)cc1)C(=O)N[C@H](C(=O)N[C@@H](Cc1c[nH]cn1)C(=O)N1CCC[C@H]1C(=O)N[C@@H](Cc1ccccc1)C(=O)O)C(C)C` displayed a Biological activity of 0.03%.
Compound `CC[C@H](C)[C@H](NC(=O)[C@@H]1CCCN1C(=O)[C@H](Cc1c[nH]cn1)NC(=O)[C@@H](NC(=O)[C@H](Cc1ccc(O)cc1)NC(=O)[C@H](NC(=O)[C@H](CCCN=C(N)N)NC(=O)CNC)C(C)C)[C@@H](C)CC)C(=O)O` registered a Biological activity in assay [1] of -0%.
In turn, `CC[C@H](C)[C@H](NC(=O)[C@H](Cc1ccc(O)cc1)NC(=O)[C@@H](NC(=O)[C@H](CCCN=C(N)N)NC(=O)[C@@H](N)CC(=O)O)C(C)C)C(=O)N[C@@H](Cc1c[nH]cn1)C(=O)N1CCC[C@H]1C(=O)N[C@@H](Cc1c[nH]c2ccccc12)C(=O)O` (H-DRVYIHPW-OH) gave a Biological activity in assay [2] of 22.2%.
Still for that read-out and setting: the same measure for `CC[C@H](C)[C@H](NC(=O)[C@H](Cc1ccc(O)cc1)NC(=O)[C@@H](NC(=O)[C@H](CCCN=C(N)N)NC(=O)[C@@H](N)CC(=O)O)C(C)C)C(=O)N[C@@H](Cc1c[nH]cn1)C(=O)N1CCC[C@H]1C(=O)N[C@@H](Cc1ccc(Br)cc1)C(=O)O`: 50%.
On to `CC[C@H](C)[C@H](NC(=O)[C@@H]1CCCN1C(=O)[C@@H](Cc1c[nH]cn1)NC(=O)[C@@H](NC(=O)[C@@H](Cc1ccc(O)cc1)NC(=O)[C@@H](NC(=O)[C@H](CCCN=C(N)N)NC(=O)CNC)C(C)C)[C@@H](C)CC)C(=O)O`, for which, in assay [1], the Biological activity was -0%.
The compound `CC[C@H](C)[C@H](NC(=O)[C@H](Cc1ccc(O)cc1)NC(=O)[C@@H](NC(=O)[C@@H](CCCNC(=N)N)NC(=O)CNC)C(C)C)C(=O)N[C@@H](Cc1c[nH]cn1)C(=O)N1CCC[C@@H]1C(=O)N[C@H](Cc1ccccc1)C(N)=O` came in with a Biological activity in assay [1] of -0%.
Turning to `CC[C@H](C)[C@H](NC(=O)[C@@H](Cc1ccc(O)cc1)NC(=O)[C@@H](NC(=O)[C@H](CCCNC(=N)N)NC(=O)CNC)C(C)C)C(=O)N[C@@H](Cc1c[nH]cn1)C(=O)N1CCC[C@H]1C(=O)N[C@@H](C(=O)O)C(C)C`, in assay [1], the Biological activity was -0%.
Take `CC(C)[C@H](NC(=O)[C@H](CCCN=C(N)N)NC(=O)[C@@H](N)CC(N)=O)C(=O)N[C@@H](Cc1ccc(O)cc1)C(=O)N[C@H](C(=O)N[C@@H](Cc1c[nH]cn1)C(=O)N1CCC[C@H]1C(=O)N[C@@H](Cc1ccccc1)C(N)=O)C(C)C` (H-NRVYVHPF-NH2): the Biological activity in assay [2] came out at 3%.
On to `CC[C@H](C)[C@H](NC(=O)[C@H](Cc1ccc(O)cc1)NC(=O)[C@@H](NC(=O)[C@@H](CCCN=C(N)N)NC(=O)[C@@H](N)CC(=O)O)C(C)C)C(=O)NC(Cc1c[nH]cn1)C(=O)N1CCC[C@@H]1C(=O)N[C@@H](C(=O)O)[C@@H](C)CC` (stereo in doubt) [listing 1 of 2 here], for which the Biological activity in assay [2] was 0.014%.
As for `CC[C@H](C)[C@H](NC(=O)[C@@H]1CCCN1C(=O)[C@H](Cc1c[nH]cn1)NC(=O)[C@H](NC(=O)[C@@H](Cc1ccc(O)cc1)NC(=O)[C@@H](NC(=O)[C@H](CCCN=C(N)N)NC(=O)CNC)C(C)C)C(C)C)C(=O)O`, the Biological activity in assay [1] was -0%.
In turn, `CC[C@H](C)[C@H](NC(=O)[C@H](Cc1ccc(O)cc1)NC(=O)[C@@H](NC(=O)[C@@H](CCCN=C(N)N)NC(=O)[C@@H](N)CC(=O)O)C(C)C)C(=O)NC(Cc1c[nH]cn1)C(=O)N1CCC[C@@H]1C(=O)N[C@@H](C(=O)O)[C@@H](C)CC` (stereo in doubt) [listing 2 of 2 here] showed a Biological activity in assay [1] of -0%.
In the case of `CC[C@H](C)[C@H](NC(=O)[C@@H]1CCCN1C(=O)[C@H](Cc1c[nH]cn1)NC(=O)[C@@H](NC(=O)[C@@H](Cc1ccc(O)cc1)NC(=O)[C@@H](NC(=O)[C@@H](CCCN=C(N)N)NC(=O)CNC)C(C)C)[C@@H](C)CC)C(=O)O`, the Biological activity in assay [1] was -0%.
Same read-out and setting: the figure for `CC[C@H](C)[C@H](NC(=O)[C@H](Cc1ccc(O)cc1)NC(=O)[C@@H](NC(=O)[C@@H](CCCNC(=N)N)NC(=O)CNC)C(C)C)C(=O)N[C@@H](Cc1c[nH]cn1)C(=O)N1CCC[C@@H]1C(=O)NC(Cc1c[nH]c2ccccc12)C(=O)O` (stereo in doubt) is -0%; for `CC[C@H](C)[C@H](NC(=O)[C@H](Cc1ccc(O)cc1)NC(=O)[C@@H](NC(=O)[C@@H](CCCNC(=N)N)NC(=O)CNC)C(C)C)C(=O)N[C@@H](Cc1c[nH]cn1)C(=O)N1CCC[C@@H]1C(=O)N[C@H](Cc1ccc(Cl)cc1)C(=O)O` it is -0%; for `CC[C@H](C)[C@H](NC(=O)C(C)NC(=O)[C@H](Cc1c[nH]cn1)NC(=O)[C@H](NC(=O)[C@@H](Cc1ccc(O)cc1)NC(=O)[C@@H](NC(=O)[C@H](CCCNC(=N)N)NC(=O)[C@@H](N)CC(=O)O)C(C)C)C(C)C)C(=O)O` (stereo in doubt) it is -0%.
On the same count and under the same terms, the same measure for `CC[C@H](C)[C@H](NC(=O)[C@H](Cc1ccc(O)cc1)NC(=O)[C@@H](NC(=O)[C@@H](CCCNC(=N)N)NC(=O)CNC)C(C)C)C(=O)N[C@@H](Cc1c[nH]cn1)C(=O)N1CCC[C@@H]1C(=O)N[C@@H](Cc1ccc2ccccc2c1)C(=O)O`: -0%.
Still for that read-out and setting: the figure for `CC[C@H](C)[C@H](NC(=O)[C@H](Cc1ccc(O)cc1)NC(=O)[C@@H](NC(=O)[C@@H](CCCNC(=N)N)NC(=O)CNC)C(C)C)C(=O)N[C@@H](Cc1c[nH]cn1)C(=O)N1CCC[C@@H]1C(=O)N[C@H](Cc1ccc(B(O)O)cc1)C(=O)O` is -0%.
